Assay [1] has as its target T1, NAPE-PLD (Homo sapiens, UniProt Q6IQ20).
T1 sequence (Q6IQ20 48-393 limits assumed): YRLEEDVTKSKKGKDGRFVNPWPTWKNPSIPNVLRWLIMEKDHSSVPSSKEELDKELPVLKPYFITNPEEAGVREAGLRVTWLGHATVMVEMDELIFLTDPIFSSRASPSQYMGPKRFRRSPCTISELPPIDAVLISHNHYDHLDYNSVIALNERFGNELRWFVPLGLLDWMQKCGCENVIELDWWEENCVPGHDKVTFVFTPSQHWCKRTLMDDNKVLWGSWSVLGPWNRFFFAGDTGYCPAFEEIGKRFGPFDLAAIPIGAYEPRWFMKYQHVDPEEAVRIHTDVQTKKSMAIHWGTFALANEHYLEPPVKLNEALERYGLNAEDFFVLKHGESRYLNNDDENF
Description: Binding kinetics by surface plasmon resonance. Particulars: for binding affinity compared with another bile acid: SPR, 25 °C, comparison in words.

For assay [2], the target named is T1, NAPE-PLD. Nature of the assay: Fluorescence-based NAPE-PLD activity assay with substrate PED6. The class given is biochemical. In a few lines: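 Recombinant human enzyme, purified by amylose then Ni-affinity and size exclusion. Enzyme at 25 nM in 50 mM Tris-HCl pH 8 was pre-incubated 1 h at room temperature with test bile acids (0–5 mM). PED6 was added to 10 μM final (1% DMSO/ethyl acetate). Fluorescence was read after 30 min at 25 °C in the dark ([…] filters). Monohydroxy bile acid was run with 0.2% w/v DCA.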

Assay [3] has as its target T1, NAPE-PLD. Nature of the assay: Elastic incoherent neutron scattering. Particulars: DCA ~10 times the concentration of the enzyme, 280-307 K, D2O buffer. The gist of the method: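 Purified enzyme in D2O (five exchanges against 100× volume) at 100 mg/mL, with DCA at 0.00, 0.05, 0.15, 0.50 or 1.00% w/v (DCA:enzyme ratios 0–10). Elastic spectra were collected at […], ~3 h per point, on IN13 (up to 100 ps). <u2> came from the slope of ln elastic intensity versus Q2. Force constant came from the <u2>-versus-T slope under a quasi-harmonic approximation.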

For assay [4], the system named is NAPE-PLD. Particulars: without bile acid; cited from earlier work.
The target in assay [5] is T1, NAPE-PLD. Description: Enzyme kinetics by UPLC-MS/MS in the presence of DCA. The class given is biochemical. Particulars: for Km / maximum velocity (Vmax): DCA 0.2% w/v, 37 °C, 15 min, UPLC-MS/MS. The gist of the method:
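Recombinant enzyme was incubated with varying N-arachidonoyl-PE or N-palmitoyl-PE in 0.05 M Tris-HCl pH 7.4 with 0.2% w/v DCA, 15 min, 37 °C. Reactions were stopped with cold acetonitrile containing AEA-d4 or PEA-d4 internal standard, centrifuged, and the organic layer taken. Products (AEA, PEA) were quantified by UPLC-MS/MS MRM in positive ESI against weighted (1/x) calibration curves. Runs were in triplicate. Km and Vmax came from Michaelis–Menten fits.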

“And” between values parts separate entries of the source, which are not always exact repeats. Identical values can stand only once. Like-named read-outs stand apart in the source and are kept apart here.

Consider ten compounds from PMC5074845 (ACS chemical biology, 2016).

By Kd is commonly meant the constant that tells how readily two partners part at equilibrium. Low readings indicate higher affinity, high ones lower affinity. As for `C[C@H](CCC(=O)O)[C@H]1CC[C@H]2[C@@H]3[C@H](O)C[C@@H]4C[C@H](O)CC[C@]4(C)[C@H]3C[C@H](O)[C@]12C` [CA, cholic acid], in assay [1], the dissociation constant (Kd) was roughly 403 µM and the “binding affinity compared with another bile acid” value is listed as “~tenfold lower binding affinity”. In general, EC50 refers to the concentration that produces a half-maximal response. In assay [1], `C[C@H](CCC(=O)O)[C@H]1CC[C@H]2[C@@H]3[C@H](O)C[C@@H]4C[C@H](O)CC[C@]4(C)[C@H]3CC[C@]12C` [CDCA, chenodeoxycholic acid] registered a dissociation constant (Kd) of roughly 25 µM. In addition, the EC50 in assay [2] was roughly 4300 µM. As for `C[C@H](CCC(=O)NCCC[N+](C)(C)CCCS(=O)(=O)[O-])[C@H]1CC[C@H]2[C@@H]3[C@H](O)C[C@@H]4C[C@H](O)CC[C@]4(C)[C@H]3C[C@H](O)[C@]12C` [CHAPS], the “binding affinity compared with another bile acid” value in assay [1] is given as “~tenfold lower”. For `C[C@H](CCC(=O)O)[C@H]1CC[C@H]2[C@@H]3CC[C@@H]4C[C@H](O)CC[C@]4(C)[C@H]3C[C@H](O)[C@]12C` [DCA, deoxycholic acid], in assay [1], the dissociation constant Kd is roughly 43 µM. Besides, in assay [3], the “effect on protein flexibility (force constant k, mean square displacement)” value was “the system lost flexibility”. `CC(=O)O[C@H]1C[C@@]2(C)[C@@H](C[C@@H](O)[C@H]3[C@@]4(C)CC[C@@H](O)[C@@H](C)[C@@H]4CC[C@@]32C)/C1=C(\CCC=C(C)C)C(=O)O` [FA, fusidic acid]: the dissociation constant (Kd) in assay [1] is roughly 70 µM. With `C[C@H](CCC(=O)NCC(=O)O)[C@H]1CC[C@H]2[C@@H]3[C@H](O)C[C@@H]4C[C@H](O)CC[C@]4(C)[C@H]3CC[C@]12C` [GCDG], in assay [2] (read-out: EC50 of enzyme activation, enzyme 25 nM, PED6 substrate, 25 °C, 30 min), the concentration giving a half-maximal response (EC50) was roughly 3600 µM. `C[C@H](CCC(=O)O)[C@H]1CC[C@H]2[C@@H]3CC[C@@H]4C[C@H](O)CC[C@]4(C)[C@H]3CC[C@]12C` [LCA, lithocholic acid] displayed an equilibrium dissociation constant (Kd) in assay [1] of roughly 20 µM. The “effect on NAPE-PLD enzyme activity” value in assay [2] (bile acid alone, PED6 substrate) is “not able alone to solubilize the substrate and activate the membrane enzyme”.

With `C[C@H](CCC(=O)NCCS(=O)(=O)O)[C@H]1CC[C@H]2[C@@H]3[C@H](O)C[C@@H]4C[C@H](O)CC[C@]4(C)[C@H]3C[C@H](O)[C@]12C` [TCA, taurocholic acid], in assay [1], the “binding affinity compared with another bile acid” value is listed as “~tenfold lower”. What is called Km is the substrate concentration at which the rate is half of its maximum. As for “N-arachidonyl-phosphatidylethanolamine [N-arachidonoyl-PE]”, the Vmax in assay [4] is reported as ~ 73 nmol/min/mg. In addition, in assay [5], the Km was ~9 µM and 9.6 µM; the “maximum velocity (Vmax)” value was 1131 (± 124.4) nmol/min/mg protein and ~ 1131 nmol/min/mg protein. Besides, in assay [5] (in the presence of deoxycholic acid), the “rate of hydrolysis compared with N-palmitoyl-phosphatidylethanolamine” value is ~ 7 times.

Turning to “N-palmitoyl-phosphatidylethanolamine [N-palmitoyl-PE]”, the Vmax in assay [4] was ~ 98 nmol/min/mg. Also, in assay [5], the Michaelis-Menten constant (Km) was ~9 µM and 9.2 µM; the “maximum velocity (Vmax)” value was 155.8 (± 38.36) nmol/min/mg protein and ~ 156 nmol/min/mg protein.
